Data: ChEMBL document CHEMBL1153740, “Quassinoids from Eurycoma longifolia” (J Nat Prod, 2009)

system: HT-1080; test: Cytotoxicity against human HT1080 cells after 72 hrs by MTT assay; assay type: functional, cell-based; details: HT-1080, 72 h
How it was run: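 HT-1080 human fibrosarcoma cells, harvested in exponential growth, seeded at 2 × 10^3 cells/well and left 24 h at 37 °C in humidified 5% CO2 to attach. Exposed to varying concentrations of test compounds in medium for 72 h. MTT (0.5 mg/mL) added for 2 h, formazan extracted with DMSO, absorbance read at 550 nm. Viability and IC50 taken from means of three wells.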

| SMILES | IC50 |
| --- | --- |
| CC(=O)O[C@@H]1[C@H](C)[C@]2(O)[C@@H](OC(C)=O)C(=O)O[C@@H]3C[C@H]4C(C)=CC(=O)[C@@H](O)[C@]4(C)[C@H]4[C@]1(O)OC[C@]432 | > 100 µM |
| CC1=CC(=O)O[C@@H]1[C@@]1(C)C[C@H]2OC(=O)[C@H](O)[C@@]3(O)[C@@H](C)[C@@H](O)[C@@]4(O)OC[C@]23[C@@H]14 | > 100 µM |
| C=C1C[C@H](O)[C@@H](O)[C@@]2(C)[C@H]1CC(=O)[C@@]1(C)[C@H]3C(=O)O[C@H]([C@@H]3C)[C@H](O)[C@@H]12 | 45 µM |
| CC1=C2C(=O)[C@H](O)[C@]3(C)[C@H]([C@@H](O)[C@@H]4OC(=O)[C@H]3[C@H]4C)[C@@]2(C)[C@H](O)[C@@H](O)C1 | > 100 µM |
| CC1=C[C@H](O)[C@@H](O)[C@@]2(C)C1=CC(=O)[C@]1(C)[C@@H]2[C@@H](O)[C@@H]2OC(=O)[C@H]1[C@H]2C [EURYCOMALIDE B] | 39 µM |
| CC1=C[C@H](O)[C@@H](O)[C@@]2(C)[C@H]1[C@@H](O)C(=O)[C@@]1(C)[C@H]3C(=O)O[C@H]([C@@H]3C)[C@H](O)[C@@H]12 | 65 µM |
| CC1=CC(=O)[C@@H](O)[C@]2(C)[C@H]3[C@]4(O)OC[C@@]35[C@@H](C[C@@H]12)OC(=O)[C@H](O)[C@]5(O)[C@@H](C)[C@H]4O | 90 µM |
| C[C@H]1[C@H]2OC(=O)[C@@H]1[C@]1(C)C(=O)C=C3[C@H](C)C[C@H](O)[C@@H](O)[C@]3(C)[C@H]1[C@H]2O [EURYCOMALIDE A] | 90 µM |
| COc1cccc2c1C(=O)c1c(O)c3c(c(O)c1C2=O)C[C@@](O)(C(=O)CO)C[C@@H]3O[C@H]1C[C@H](N)[C@H](O)[C@H](C)O1 [DOXORUBICIN] | 0.53 µM |
| CC1=CC(=O)[C@]2(C)[C@H]3[C@@H](O)[C@@H]4OC(=O)[C@@H]([C@H]4C)[C@]3(C)C(=O)C[C@@H]12 [LAURYCOLACTONE A] | > 100 µM |
| CC1=CC(=O)[C@@H](O)[C@@]2(C)[C@H]1[C@@H](O)[C@H]1OC(=O)C3[C@@H](C)[C@H](O)[C@H](O)[C@H]2[C@]31C (stereo partly drawn) [LONGILACTONE] | 19 µM |
| CC1=C[C@H](O)[C@@H](O)[C@@]2(C)[C@H]1CC(=O)[C@@]1(C)[C@H]3C(=O)O[C@H]([C@@H]3C)[C@H](O)[C@@H]12 [EURYCOLACTONE E] | 7.3 µM |
| CC1=CC(=O)[C@@H](O)[C@@]2(C)[C@H]1[C@@H](O)[C@H]1OC(=O)[C@H](O)[C@@]3(O)[C@@H](C)[C@@H](O)[C@H](O)[C@H]2[C@@]13C | 90 µM |
| CC1=CC(=O)[C@@H](O)[C@@]2(C)[C@H]1CC(=O)[C@@]1(C)[C@H]3C(=O)O[C@H]([C@@H]3C)[C@H](O)[C@@H]12 [EURYCOMALACTONE] | 0.98 µM |
| CC1=CC(=O)[C@@H](O)[C@@]2(C)C1=CC(=O)[C@]1(C)[C@@H]2[C@@H](O)[C@@H]2OC(=O)[C@H]1[C@H]2C | 5.3 µM |
| CC1=CC(=O)[C@@H](O)[C@]2(C)[C@H]3[C@@H](O)[C@@H]4OC(=O)[C@@H]([C@H]4C)[C@]3(C)C(=O)C[C@@]12O | 8.8 µM |
| O=c1[nH]cc(F)c(=O)[nH]1 [FLUOROURACIL] | 5.2 µM |
| CC1=CC(=O)[C@@H](O)[C@@]2(C)[C@H]1[C@@H](O)C(=O)[C@@]1(C)[C@H]3C(=O)O[C@H]([C@@H]3C)[C@H](O)[C@@H]12 | 5 µM |
| C[C@H]1[C@H]2OC(=O)[C@@H]1[C@]1(C)C(=O)C=C3[C@@](C)([C@H]1[C@H]2O)[C@H](O)[C@@H](O)[C@H]1O[C@@]31C | > 100 µM |
| CC1=CC(=O)[C@@H](O)[C@]2(C)[C@H]3[C@@H](O)[C@H](O)[C@H](C)[C@]4(O)[C@@H](O)C(=O)O[C@H](C[C@@H]12)[C@]34C | 1.1 µM |
| C[C@H]1[C@H]2OC(=O)[C@@H]1[C@]1(C)C(=O)C=C3C4(C)OC4C(=O)[C@@H](O)[C@]3(C)[C@H]1[C@H]2O (stereo partly drawn) | > 100 µM |
| CC1=CC(=O)[C@@]2(C)C1=CC(=O)[C@]1(C)[C@@H]2[C@@H](O)[C@@H]2OC(=O)[C@H]1[C@H]2C [LAURYCOLACTONE B] | > 100 µM |
| CC1=CC(=O)[C@@H](O)[C@]2(C)[C@H]3[C@@H](O)[C@@H]4OC(=O)[C@@H]([C@H]4C)[C@]3(C)[C@H](O)C[C@@H]12 | 6.2 µM |
